The values below come from ChEMBL document CHEMBL3872252, “New bithiazolyl hydrazones: Novel synthesis, characterization and antitubercular evaluation” (Bioorg Med Chem Lett, 2017).

Each structure is given as a SMILES string. In brackets after ≈: the same amount, converted by molar mass. A value given as a limit tells only on which side of the number the result lay.

Data set [1] is described as follows: Antitubercular activity against Mycobacterium tuberculosis H37Ra ATCC 25177 dormant stage infected in human THP1 cells measured on day 12 by nitrate reductase assay. Type of data set: functional, THP-1. Conditions: ATCC 25177, 288 h.
The nature of data set [2]: Antitubercular activity against Mycobacterium tuberculosis H37Ra ATCC 25177 active stage infected in human THP1 cells measured on day 8 by nitrate reductase assay. Type of data set: functional, THP-1. Conditions: ATCC 25177, 192 h.
Data set [3] in a line: Antitubercular activity against Mycobacterium tuberculosis H37Ra ATCC 25177 active stage measured on day 8 by XTT reduction menadione based two-fold dilution assay. The settings on record: ATCC 25177, 192 h. It counts as functional. The method in brief:
(§1)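 M. tuberculosis H37Ra ATCC 25177 was exposed to 0.7–100 μg/mL in two-fold steps (0.7, 1.5, 3.1 … 100). Active stage was read after 8 days and dormant stage after 12 days of incubation. Inhibition was read by XTT reduction menadione assay (XRMA), absorbance 470 nm. MIC90 is the concentration giving ≥90% inhibition (µg/mL).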

Data set [4] can be described thus: Antitubercular activity against Mycobacterium tuberculosis H37Ra ATCC 25177 dormant stage measured on day 12 by XTT reduction menadione based two-fold dilution assay. Type of data set: functional. Conditions: ATCC 25177, 288 h. The method in brief: as §1
Data set [5] can be described thus: Antitubercular activity against Mycobacterium bovis BCG ATCC 35743 active stage measured on day 8 by nitrate reductase based two-fold dilution assay. It counts as functional, Mycobacterium bovis BCG str. ATCC 35743. Conditions: Mycobacterium tuberculosis variant bovis BCG, ATCC 35743, 192 h.
Data set [6] can be described thus: Antitubercular activity against Mycobacterium bovis BCG ATCC 35743 dormant stage measured on day 12 by nitrate reductase based two-fold dilution assay. It counts as functional, Mycobacterium bovis BCG str. ATCC 35743. The settings on record: Mycobacterium tuberculosis variant bovis BCG, ATCC 35743, 288 h.
A short description of data set [7]: Cytotoxicity against human THP1 cells by MTT assay. Conditions: for GI90: thp-1. Type of data set: toxicity, cell-based, THP-1.
A short description of data set [8]: Cytotoxicity against human MCF7 cells by MTT assay. The settings on record: for GI90: mcf7. It counts as toxicity, cell-based.
The nature of data set [9]: Cytotoxicity against human HCT116 cells by MTT assay. Type of data set: toxicity, cell-based, HCT-116. Conditions: for GI90: hct-116.
Data set [10] can be described thus: Selectivity index, ratio of GI50 for human MCF7 cells to MIC90 for Mycobacterium tuberculosis H37Ra ATCC 25177 active stage. Type of data set: toxicity, cell-based. Conditions: read-out: Selectivity Index. In a few lines: (§2)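 Cytotoxicity was measured on human MCF-7, HCT116 and THP-1 cells by MTT assay, with paclitaxel as reference. GI50 is the concentration inhibiting 50% of cell growth. The selectivity index is GI50 for the given cell line divided by MIC90 for the given mycobacterial strain and stage.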

Data set [11] can be described thus: Selectivity index, ratio of GI50 for human MCF7 cells to MIC90 for Mycobacterium tuberculosis H37Ra ATCC 25177 dormant stage. It counts as toxicity, cell-based. The settings on record: read-out: Selectivity Index. The method in brief: (§3)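 Cytotoxicity was measured on human MCF-7, HCT116 and THP-1 cells by MTT assay, with paclitaxel as reference. The selectivity index is GI50 for the given cell line divided by MIC90 for the given mycobacterial strain and stage.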

Data set [12] can be described thus: Selectivity index, ratio of GI50 for human MCF7 cells to MIC90 for Mycobacterium bovis BCG ATCC 35743 active stage. Type of data set: toxicity, cell-based. The settings on record: read-out: Selectivity Index. The method in brief:
as §2

The nature of data set [13]: Selectivity index, ratio of GI50 for human MCF7 cells to MIC90 for Mycobacterium bovis BCG ATCC 35743 dormant stage. It counts as toxicity, cell-based. Conditions: read-out: Selectivity Index. The method in brief:
as §3

Data set [14] can be described thus: Selectivity index, ratio of GI50 for human HCT116 cells to MIC90 for Mycobacterium tuberculosis H37Ra ATCC 25177 active stage. Type of data set: toxicity, cell-based, HCT-116. Conditions: read-out: Selectivity Index. In a few lines: as §2
Data set [15] in a line: Selectivity index, ratio of GI50 for human HCT116 cells to MIC90 for Mycobacterium tuberculosis H37Ra ATCC 25177 dormant stage. Type of data set: toxicity, cell-based, HCT-116. The settings on record: read-out: Selectivity Index. The method in brief:
as §3

Data set [16] is described as follows: Selectivity index, ratio of GI50 for human HCT116 cells to MIC90 for Mycobacterium bovis BCG ATCC 35743 active stage. Type of data set: toxicity, cell-based, HCT-116. The settings on record: read-out: Selectivity Index. The method in brief: as §2
Data set [17] is described as follows: Selectivity index, ratio of GI50 for human HCT116 cells to MIC90 for Mycobacterium bovis BCG ATCC 35743 dormant stage. It counts as toxicity, cell-based, HCT-116. The settings on record: read-out: Selectivity Index. The method in brief:
as §3

Data set [18] can be described thus: Selectivity index, ratio of GI50 for human THP1 cells to MIC90 for Mycobacterium tuberculosis H37Ra ATCC 25177 active stage. Type of data set: toxicity, cell-based, THP-1. Conditions: read-out: Selectivity Index. The method in brief:
as §2

The nature of data set [19]: Selectivity index, ratio of GI50 for human THP1 cells to MIC90 for Mycobacterium tuberculosis H37Ra ATCC 25177 dormant stage. Type of data set: toxicity, cell-based, THP-1. The settings on record: read-out: Selectivity Index. The method in brief: as §3
Data set [20] is described as follows: Selectivity index, ratio of GI50 for human THP1 cells to MIC90 for Mycobacterium bovis BCG ATCC 35743 active stage. It counts as toxicity, cell-based, THP-1. The settings on record: read-out: Selectivity Index. In a few lines:
as §2

The nature of data set [21]: Selectivity index, ratio of GI50 for human THP1 cells to MIC90 for Mycobacterium bovis BCG ATCC 35743 dormant stage. Type of data set: toxicity, cell-based, THP-1. The settings on record: read-out: Selectivity Index. In a few lines:
as §3

Data set [22] relates to Escherichia coli. Briefly: Growth inhibition of Escherichia coli at 30 ug/ml. It counts as functional. Conditions: read-out: GI.
The test system of data set [23] is Escherichia coli. Description: Growth inhibition of Escherichia coli at 10 ug/ml. Type of data set: functional. Conditions: read-out: GI.
Data set [24] relates to Escherichia coli. Briefly: Growth inhibition of Escherichia coli at 3 ug/ml. Conditions: read-out: GI. It counts as functional. The method in brief:
(§4)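 Screened against Gram-negative E. coli and P. aeruginosa and Gram-positive S. aureus and B. subtilis. Compound was tested at 3 µg/ml, and the read-out is percent growth inhibition.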

Data set [25] deals with Pseudomonas aeruginosa. Description: Growth inhibition of Pseudomonas aeruginosa at 30 ug/ml. It counts as functional. Conditions: read-out: GI.
Data set [26] has as its system Pseudomonas aeruginosa. Description: Growth inhibition of Pseudomonas aeruginosa at 10 ug/ml. The settings on record: read-out: GI. It counts as functional.
For data set [27], the system named is Pseudomonas aeruginosa. Description: Growth inhibition of Pseudomonas aeruginosa at 3 ug/ml. The settings on record: read-out: GI. Type of data set: functional. The method in brief: as §4
Data set [28] deals with Staphylococcus aureus. Description: Growth inhibition of Staphylococcus aureus at 30 ug/ml. It counts as functional. The settings on record: read-out: GI.
Data set [29] concerns Staphylococcus aureus. Briefly: Growth inhibition of Staphylococcus aureus at 10 ug/ml. Type of data set: functional. The settings on record: read-out: GI.
In data set [30] the test system is Staphylococcus aureus. Description: Growth inhibition of Staphylococcus aureus at 3 ug/ml. It counts as functional. The settings on record: read-out: GI. In a few lines: as §4
The test system of data set [31] is Bacillus subtilis. Description: Growth inhibition of Bacillus subtilis at 30 ug/ml. Type of data set: functional. The settings on record: read-out: GI.
For data set [32], the system named is Bacillus subtilis. Briefly: Growth inhibition of Bacillus subtilis at 10 ug/ml. Type of data set: functional. Conditions: read-out: GI.
Data set [33] concerns Bacillus subtilis. Description: Growth inhibition of Bacillus subtilis at 3 ug/ml. Conditions: read-out: GI. Type of data set: functional. In a few lines: as §4

For the compound `C/C(=N\NC(N)=S)c1sc(-c2ccccc2)nc1C`, the MIC90 was 3.67 µg/mL (≈ 12.6 µM) in data set [1]; 1.94 µg/mL (≈ 6.68 µM) in [2]; 1.78 µg/mL (≈ 6.13 µM) in [3]; 2.05 µg/mL (≈ 7.06 µM) in data set [4]; 3.04 µg/mL (≈ 10.5 µM) in data set [5]; 3.46 µg/mL (≈ 11.9 µM) in data set [6]. Moreover, the IC50 is 0.12 µg/mL (≈ 0.413 µM) in data set [3], 0.78 µg/mL (≈ 2.69 µM) in data set [4], 0.94 µg/mL (≈ 3.24 µM) in [5] and 0.97 µg/mL (≈ 3.34 µM) in [6]. For the same compound, the GI50 in data set [7] (THP1 cells) amounted to 81.5 µg/mL (≈ 281 µM); in data set [8] (MCF7 cells), 26 µg/mL (≈ 89.5 µM); in data set [9] (HCT116 cells) it was 47.3 µg/mL (≈ 163 µM). In addition, the GI90 in data set [7], in data set [8] and in data set [9] was more than 100 µg/mL each time. Moreover, the selectivity ratio in data set [10] amounted to 15; in data set [11], 13; in data set [12], 9; in data set [13], 8; in [14], 27; in data set [15], 23. Further, the selectivity ratio came to 16 in data set [16]; 14 in data set [17]; 46 in data set [18]; 40 in [19]; 27 in [20]; 24 in [21]. Also, the inhibition of growth at 30 µg/mL in the data set on Escherichia coli [22] is 79.6%; in the data set on Pseudomonas aeruginosa [25], 79.4%; in the data set on Staphylococcus aureus [28], 78.4%; with Bacillus subtilis [31], 76.7%. The inhibition of growth at 10 µg/mL in the data set with Escherichia coli [23] stood at 66.7%; in the data set on Pseudomonas aeruginosa [26] it was 65.1%; in the data set on Staphylococcus aureus [29] it was 64.5%; in the data set with Bacillus subtilis [32], 61.8%. In addition, the inhibition of growth at 3 µg/mL in the data set on Escherichia coli [24] worked out at 50.9%; in the data set on Pseudomonas aeruginosa [27], 47.4%; with Staphylococcus aureus [30], 47.5%; in the data set on Bacillus subtilis [33], 43.4%.
For `CC(=O)O[C@H]1C(=O)[C@@]2(C)[C@H]([C@H](OC(=O)c3ccccc3)[C@]3(O)C[C@H](OC(=O)[C@H](O)[C@@H](NC(=O)c4ccccc4)c4ccccc4)C(C)=C1C3(C)C)[C@]1(OC(C)=O)CO[C@@H]1C[C@@H]2O` [PACLITAXEL], the GI90 worked out at 5.814 µg/mL (≈ 6.81 µM) in data set [7], 0.075 µg/mL (≈ 0.0878 µM) in data set [8] and 5.21 µg/mL (≈ 6.1 µM) in [9].
Consider `CO[C@H]1/C=C/O[C@@]2(C)Oc3c(C)c(O)c4c(O)c(c(/C=N/N5CCN(C)CC5)c(O)c4c3C2=O)NC(=O)/C(C)=C\C=C\[C@H](C)[C@H](O)[C@@H](C)[C@@H](O)[C@@H](C)[C@H](OC(C)=O)[C@@H]1C` [RIFAMPIN], for which the MIC90 stood at 0.7 µg/mL (≈ 0.851 µM) in data set [1]; 0.5 µg/mL (≈ 0.608 µM) in data set [2]; 0.51 µg/mL (≈ 0.62 µM) in data set [3]; 0.75 µg/mL (≈ 0.911 µM) in data set [4]; 0.45 µg/mL (≈ 0.547 µM) in data set [5]; 0.81 µg/mL (≈ 0.984 µM) in data set [6]. The IC50 was 0.51 µg/mL (≈ 0.62 µM) in data set [3], 0.75 µg/mL (≈ 0.911 µM) in data set [4], 0.45 µg/mL (≈ 0.547 µM) in [5] and 0.81 µg/mL (≈ 0.984 µM) in [6]. Also, the GI90 in data set [7], in [8] and in data set [9] was more than 100 µg/mL throughout.
